For series [1], the system named is HEK293. As to the kind of experiment: Reduction in Abeta40 protein production in APP expressing HEK cells at 0.5 to 1.5 uM after 48 hrs by ELISA method. It is filed as functional, cell-based. Particulars: Homo sapiens. The procedure, abridged: (§1)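 HEK-APP cells treated 48 h with increasing compound concentrations (0.75, 1, 1.5 μM). Secreted Aβ40 in equal amounts of conditioned medium quantified by sandwich ELISA. Values expressed relative to blank control; mean ± SD of three independent experiments.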
On the technique in general: ELISA stands for enzyme-linked immunosorbent assay.

For series [2], the system named is HeLa. Put plainly: Binding affinity to ADAM10 5'-UTR mutant RNA QGRS (unknown origin) transfected in human HeLa cells assessed as increase in luciferase mRNA expression at 0.5 to 2.5 uM after 24 hrs by RT-PCR method. It is filed as cell-based.
Series [3] deals with HeLa. As to the kind of experiment: Binding affinity to Bcl-2 RNA QGRS (unknown origin) transfected in human HeLa cells assessed as increase in ADAM10 translation efficiency at 2.5 uM after 24 hrs by Renilla/firefly dual luciferase reporter assay. In kind it is cell-based. In outline:
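HeLa cells carrying luciferase reporter plasmids with the N-Ras, Bcl-2 or VEGF 5′-UTR quadruplex (or its mutant) treated with compound up to 2.5 μM for 24 h. Renilla/firefly luciferase activity then measured.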
In general terms: Reporter assays use an easily measured gene product as a stand-in for the process of interest.

The nature of series [4]: Toxicity against APP expressing HEK cells assessed as reduction in cell viability after 48 hrs by MTT assay. In kind it is cell-based, HEK293. Particulars: human.
Series [5] deals with HeLa. As to the kind of experiment: Toxicity against human HeLa cells assessed as effect on cell morphology at 0.5 to 2.5 uM after 24 hrs. In kind it is cell-based. In outline: (§2)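 HeLa cells inspected for cell number and morphology before the luciferase read-out, after reporter-plasmid transfection and 24 h exposure to 0, 0.5, 1 or 2.5 μM compound.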
The nature of series [6]: Selectivity index, ratio of affinity to N-Ras RNA QGRS (unknown origin) to ADAM10 A10-Wt RNA QGRS (unknown origin) by Renilla/firefly dual luciferase reporter assay.
Series [7] has as its system HeLa. As to the kind of experiment: Toxicity against human HeLa cells assessed as effect on cell number at 0.5 to 2.5 uM after 24 hrs. In kind it is cell-based. The procedure, abridged: as §2
In a further series the test system is HEK-APP. Put plainly: Binding affinity to ADAM10 A10-RNA QGRS (unknown origin) transfected in HEK-APP cells assessed as increase in sAPPalpha level at 1.5 uM after 48 hrs by Western blotting method. It is filed as cell-based. In outline:
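HEK-APP cells (DMEM, 10% FBS, 2 mM glutamine, 0.2 mg/mL G418) treated with 0, 0.5, 0.75, 1 or 1.5 μM compound for 48 h. Lysates in Tris/NaCl/EDTA/1% Triton buffer immunoblotted for ADAM10, APP and β-actin; conditioned medium blotted for sAPPα. Signal by densitometry, normalized to β-actin, relative to blank control; mean ± SD, three independent experiments.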

The subject of series [8] is HeLa. Put plainly: Binding affinity to ADAM10 A10-RNA QGRS (unknown origin) transfected in human HeLa cells assessed as increase in ADAM10 translation efficiency at 0.5 uM after 24 hrs by Renilla/firefly dual luciferase reporter assay. In kind it is cell-based. The procedure, abridged:
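HeLa cells transfected with 0.8 μg A10-Wt, A10-Mut or A10-Del plasmid (G-quadruplex motif upstream of Renilla in psiCHECK-2). Screening: 24 h at a single 2 μM concentration. Follow-up: plasmid for 12 h, then 0, 0.5, 1 or 2.5 μM for 24 h. Renilla normalized to firefly, relative to untreated control; mean ± SD of three independent measurements.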

Series [9] in a line: Selectivity index, ratio of affinity to Bcl-2 RNA QGRS (unknown origin) to ADAM10 A10-Wt RNA QGRS (unknown origin) by Renilla/firefly dual luciferase reporter assay.
A short description of series [10]: Binding affinity to ADAM10 A10-RNA QGRS (unknown origin) by microscale thermophoresis method.
For series [11], the system named is HeLa. Put plainly: Binding affinity to ADAM10 5'-UTR mutant RNA QGRS (unknown origin) transfected in human HeLa cells assessed as increase in ADAM10 translation efficiency at 0.5 uM after 24 hrs by Renilla/firefly dual luciferase reporter assay. It is filed as cell-based. The procedure, abridged:
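HeLa cells transfected with 0.8 μg 5′UTR-Wt or 5′UTR-Mut dual-luciferase plasmid. After 12 h, incubated 24 h with 0, 0.5, 1 or 2.5 μM compound. Renilla luciferase normalized to firefly and expressed relative to the ligand-free control; mean ± SD of three independent experiments, each in triplicate.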

The test system of series [12] is HEK293. As to the kind of experiment: Reduction in Abeta40 protein production in APP expressing HEK cells at 1.5 uM after 48 hrs by ELISA method. In kind it is functional, Homo sapiens. Also noted: scale not given: the % may be the effect or the level left. The procedure, abridged:
as §1

Series [13] is described as follows: Binding affinity to 5'-end biotinylated ADAM10 A10-mutant RNA QGRS (unknown origin) by surface plasmon resonance assay method. The procedure, abridged:
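SPR with 5′-biotinylated A10-RNA-Wt or A10-RNA-Mut immobilized on a neutravidin chip in running buffer (50 mM Tris-HCl pH 7.5, 100 mM KCl). Ligand serial dilutions in running buffer injected at 20 μL/min for association, then dissociation. Chip regenerated with 50 mM NaOH between runs.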
In general terms: SPR reads the build-up and loss of mass on a sensor chip optically.

The test system of series [14] is HEK293. As to the kind of experiment: Reduction in Abeta40 protein production in APP expressing HEK cells at 0.75 uM after 48 hrs by ELISA method. In kind it is functional, Homo sapiens. Also noted: scale not given: the % may be the effect or the level left. The procedure, abridged:
as §1

Consider 1 compound from ChEMBL document CHEMBL3425405, “Discovery of Small Molecules for Up-Regulating the Translation of Antiamyloidogenic Secretase, a Disintegrin and Metalloproteinase 10 (ADAM10), by Binding to the G-Quadruplex-Forming Sequence in the 5' Untranslated Region (UTR) of Its mRNA” (J Med Chem, 2015).

Active and inactive are the calls of the source. The calls are words filed in the database; no cut-off is given here.

The term IC50 denotes the concentration needed to halve the response being measured. The Kd is the concentration at which binding is half-saturated. Turning to `CCn1c2ccccc2c2cc(/C=C/c3cc(N4CCN(C)CC4)c4ccccc4[n+]3C)ccc21.[I-]`, the Activity result is “Dose-dependent effect” with HEK293 [1]; 20% with HeLa [3]; “Non-toxic” in the series with HeLa [5]; “Non-toxic” in the series on HeLa [7]; 14.1% with HeLa [8]; 40.8% in the series with HEK293 [12]. In addition, in the series with HEK293 [14], the Activity is recorded as 7.7%. Moreover, the outcome (in the series on HeLa [2]; in the series with HeLa [11]; in [13]) was inactive. Further, the IC50 at 48 h in [4] worked out at 10.7 µM. The Selectivity Index in series [6] and in series [9] was 3 throughout. The fold change (FC) in the series with HEK-APP stood at 3.3. For the same compound, the Kd in series [10] was 4.9 µM.
